Test results reported in ChEMBL document CHEMBL1641479, “2-Substituted (S)-2-(3,3-dimethyl-1-oxo-10,10a-dihydroimidazo[1,5-b]isoquinolin-2(1H,3H,5H)-yl)acetic acids: Conformational prediction, synthesis, anti-thrombotic and vasodilative evaluation” (Bioorg Med Chem, 2011).
Values joined by “and” are separate entries in the source; they are usually repeats but may differ in a detail not shown here. Identical values can stand only once.

Tests used:
[1] = Antiplatelet activity against pig platelet assessed as inhibition of PAF-induced platelet aggregation by spectrophotometry; assay type: functional, cell-based; conditions: Sus scrofa
Summary of the method: (§1)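 Pig blood (six pigs) spun 1000 rpm 10 min for PRP, then 1500 rpm 10 min for PPP; PRP adjusted to 2×10^8 platelets/mL with autologous PPP. Compound (final 100 µM to 1 nM, diluted in NS from DMSO/NS stock) or NS added, then inducer at final PAF 0.1 µM, ADP 10 µM, AA 350 µM or thrombin 0.1 U/mL.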

[2] = Antiplatelet activity against pig platelet assessed as inhibition of ADP-induced platelet aggregation at 10 uM by spectrophotometry; assay type: functional; conditions: Sus scrofa; summary of the method: as §1
[3] = Antiplatelet activity against pig platelet assessed as inhibition of thrombin-induced platelet aggregation by spectrophotometry; assay type: functional, cell-based; conditions: Sus scrofa; summary of the method: as §1
[4] = test system: Rattus norvegicus; assay: Antithrombotic activity in Wistar rat assessed as thrombus weight at 15 umol/kg, iv (reference value: 24.09 +/- 2.33 mg); assay type: functional
[5] = Antiplatelet activity against pig platelet assessed as inhibition of PAF-induced platelet aggregation at 10 uM by spectrophotometry; assay type: functional; conditions: Sus scrofa; summary of the method: as §1
[6] = Antiplatelet activity against pig platelet assessed as inhibition of arachidonic acid-induced platelet aggregation by spectrophotometry; assay type: functional, cell-based; conditions: Sus scrofa; summary of the method: as §1
[7] = test system: Rattus norvegicus; assay: Antithrombotic activity in Wistar rat assessed as thrombus weight at 15 umol/kg, iv (reference value: 25.99 +/- 2.41 mg); assay type: functional
[8] = Antiplatelet activity against pig platelet assessed as inhibition of thrombin-induced platelet aggregation at 10 uM by spectrophotometry; assay type: functional; conditions: Sus scrofa; summary of the method: as §1
[9] = Antiplatelet activity against pig platelet assessed as inhibition of arachidonic acid-induced platelet aggregation at 10 uM by spectrophotometry; assay type: functional; conditions: Sus scrofa; summary of the method: as §1
[10] = Antiplatelet activity against pig platelet assessed as inhibition of ADP-induced platelet aggregation by spectrophotometry; assay type: functional, cell-based; conditions: Sus scrofa; summary of the method: as §1
[11] = test system: Rattus norvegicus; assay: Antithrombotic activity in Wistar rat assessed as thrombus weight at 167 umol/kg, iv (reference value: 25.99 +/- 2.41 mg); assay type: functional
[12] = test system: Rattus norvegicus; assay: Antithrombotic activity in Wistar rat assessed as thrombus weight at 15 umol/kg, iv (reference value: 28.54 +/- 2.62 mg); assay type: functional
[13] = test system: Rattus norvegicus; assay: Antithrombotic activity in Wistar rat assessed as thrombus weight at 167 umol/kg, iv (reference value: 28.54 +/- 2.62 mg); assay type: functional
[14] = test system: Rattus norvegicus; assay: Antithrombotic activity in Wistar rat assessed as thrombus weight at 167 umol/kg, iv (reference value: 24.09 +/- 2.33 mg); assay type: functional
[15] = test system: Aorta; assay: Inhibition of noradrenaline-induced contraction in Wistar rat thoracic aortic ring assessed as vasorelaxant activity at 300 uM treated after noradrenaline challenge; assay type: functional; design: scale not given: the % may be the effect or the level left
Summary of the method: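 Male Wistar rats, 250–300 g, were decapitated and aortic strips were mounted in 37 °C Krebs solution (pH 7.4) gassed with 95% O2/5% CO2, connected to a tension transducer. Strips were contracted with 59 µM noradrenaline, washed, stabilised 30 min, then re-contracted with 59 µM noradrenaline. At peak contraction, compound in ethanol or ethanol alone was added and relaxation was recorded.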

[16] = test system: Rattus norvegicus; assay: Antithrombotic activity in Wistar rat assessed as thrombus weight at 10 nmol/kg, iv (reference value: 24.09 +/- 2.33 mg); assay type: functional
[17] = test system: Rattus norvegicus; assay: Antithrombotic activity in iv dosed Wistar rat assessed as decrease in thrombus weight; assay type: functional, organism-based
[18] = test system: Rattus norvegicus; assay: Antithrombotic activity in Wistar rat assessed as thrombus weight at 100 nmol/kg, iv (reference value: 22.09 +/- 3.33 mg); assay type: functional
[19] = test system: Rattus norvegicus; assay: Antithrombotic activity in Wistar rat assessed as thrombus weight at 1 nmol/kg, iv (reference value: 22.09 +/- 3.33 mg); assay type: functional

Structure (SMILES)	IC50 [1]	IC50 [3]	IC50 [6]	IC50 [10]	Activity [15]	Activity [16]	also measured
O=C(O)[C@@H]1Cc2ccccc2CN1	944 nM	980 nM	481 nM	542 nM	–	–	inhibition at 10 µM [2]: 10.7%; Activity [4]: 22.01 mg; inhibition at 10 µM [5]: 13.5%; Activity [7]: 22.22 mg; inhibition at 10 µM [8]: 14.5%; inhibition at 10 µM [9]: 10.4%
CC(=O)Oc1ccccc1C(=O)O [ASPIRIN]	–	–	–	–	–	–	Activity [11]: 15.01 mg; Activity [12]: 27.6 mg; Activity [13]: 13.22 mg; Activity [14]: 13.22 mg
CC1(C)N2Cc3ccccc3C[C@H]2C(=O)N1[C@@H](Cc1ccccc1)C(=O)O	496 nM	578 nM	277 nM	163 nM	26.61%	13.27 mg	–
CC1(C)N2Cc3ccccc3C[C@H]2C(=O)N1[C@@H](CC(=O)O)C(=O)O	801 nM	932 nM	447 nM	294 nM	2.89%	21.41 mg	–
C[C@@H](C(=O)O)N1C(=O)[C@@H]2Cc3ccccc3CN2C1(C)C	576 nM	677 nM	324 nM	200 nM	8.41%	15.45 mg	–
CC1(C)N2Cc3ccccc3C[C@H]2C(=O)N1[C@@H](CCC(N)=O)C(=O)O	541 nM	629 nM	302 nM	182 nM	12.24%	14.39 mg	–
CC(C)[C@@H](C(=O)O)N1C(=O)[C@@H]2Cc3ccccc3CN2C1(C)C	525 nM	610 nM	292 nM	175 nM	16%	14.01 mg	–
CC1(C)N2Cc3ccccc3C[C@H]2C(=O)N1[C@@H](CCCNC(=N)N)C(=O)O	486 nM	567 nM	271 nM	159 nM	32.58%	13.01 mg	–
CC1(C)N2Cc3ccccc3C[C@H]2C(=O)N1[C@@H](CC(N)=O)C(=O)O	777 nM	903 nM	433 nM	283 nM	3.89%	20.75 mg	–
CC(C)C[C@@H](C(=O)O)N1C(=O)[C@@H]2Cc3ccccc3CN2C1(C)C	515 nM	599 nM	287 nM	171 nM	30.14%	12.99 mg and 13.79 mg	inhibition [17]: Dose-dependent effect; Activity [18]: 10.02 mg; Activity [19]: 20.67 mg
CCC(C)[C@@H](C(=O)O)N1C(=O)[C@@H]2Cc3ccccc3CN2C1(C)C (stereo partly specified)	486 nM	565 nM	271 nM	158 nM	34.29%	12.99 mg	–
